Reference: ChEMBL document CHEMBL4715736, “Identification of anticancer agents based on the thieno[2,3-b]pyridine and 1H-pyrazole molecular scaffolds” (2016)

Legend:
Format in all cases: functional
A498 = assay: Growth inhibition of human A498 cells incubated for 48 hrs by sulforhodamine B assay
Method in brief: (§1)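 NCI Developmental Therapeutics Program NCI60 panel. Compounds that were active in the 10 µM one-dose screen went on to dose–response testing. Growth at each concentration is expressed relative to untreated control (100%). GI50 (concentration giving 50% of maximal inhibition of proliferation) and TGI (concentration giving total growth inhibition) were derived from the curves.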

HOP-92 = assay: Growth inhibition of human HOP-92 cells incubated for 48 hrs by sulforhodamine B assay
Method in brief: (§2)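 NCI60 panel at the NCI Developmental Therapeutics Program. Only compounds active in the 10 µM screen went to dose-response testing. GI50, the concentration giving 50% of maximal inhibition of proliferation, and TGI, the concentration giving total growth inhibition, were derived from the dose-response curves.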

COLO 205 = assay: Growth inhibition of human COLO 205 cells assessed as cell growth at 0.01 uM incubated for 48 hrs by sulforhodamine B assay relative to control; details: read-out: Activity; method in brief: as §1
SF-295 [1] = assay: Growth inhibition of human SF-295 cells assessed as cell growth at 0.1 uM incubated for 48 hrs by sulforhodamine B assay relative to control; details: read-out: Activity
MOLT-4 = assay: Growth inhibition of human MOLT-4 cells incubated for 48 hrs by sulforhodamine B assay; method in brief: as §2
UO-31 [2] = assay: Growth inhibition of human UO-31 cells assessed as cell growth at 100 uM incubated for 48 hrs by sulforhodamine B assay relative to control; details: read-out: Activity
UO-31 [3] = assay: Growth inhibition of human UO-31 cells assessed as cell growth at 0.1 uM incubated for 48 hrs by sulforhodamine B assay relative to control; details: read-out: Activity
NCI-H522 = assay: Growth inhibition of human NCI-H522 cells incubated for 48 hrs by sulforhodamine B assay; method in brief: as §2
M14 = assay: Growth inhibition of human M14 cells assessed as cell growth at 100 uM incubated for 48 hrs by sulforhodamine B assay relative to control; details: read-out: Activity
NCI-H23 [4] = assay: Growth inhibition of human NCI-H23 cells assessed as cell growth at 0.1 uM incubated for 48 hrs by sulforhodamine B assay relative to control; details: read-out: Activity
SF-295 [5] = assay: Growth inhibition of human SF-295 cells assessed as cell growth at 100 uM incubated for 48 hrs by sulforhodamine B assay relative to control; details: read-out: Activity
NCI/ADR-RES = assay: Growth inhibition of human NCI/ADR-RES cells incubated for 48 hrs by sulforhodamine B assay; method in brief: as §2
NCI-H460 [6] = assay: Growth inhibition of human NCI-H460 cells assessed as cell growth at 1 uM incubated for 48 hrs by sulforhodamine B assay relative to control; details: read-out: Activity
NCI-H226 [7] = assay: Growth inhibition of human NCI-H226 cells assessed as cell growth at 1 uM incubated for 48 hrs by sulforhodamine B assay relative to control; details: read-out: Activity
BT-549 = assay: Growth inhibition of human BT-549 cells assessed as cell growth at 0.1 uM incubated for 48 hrs by sulforhodamine B assay relative to control; details: read-out: Activity
MDA-MB-435 = assay: Growth inhibition of human MDA-MB-435 cells incubated for 48 hrs by sulforhodamine B assay; method in brief: as §2
OVCAR-3 = assay: Growth inhibition of human OVCAR-3 cells assessed as cell growth at 0.1 uM incubated for 48 hrs by sulforhodamine B assay relative to control; details: read-out: Activity
SR = assay: Growth inhibition of human SR cells assessed as cell growth at 0.01 uM incubated for 48 hrs by sulforhodamine B assay relative to control; details: read-out: Activity
NCI-H23 [8] = assay: Growth inhibition of human NCI-H23 cells assessed as cell growth at 0.01 uM incubated for 48 hrs by sulforhodamine B assay relative to control; details: read-out: Activity
SK-MEL-2 = assay: Growth inhibition of human SK-MEL-2 cells assessed as cell growth at 1 uM incubated for 48 hrs by sulforhodamine B assay relative to control; details: read-out: Activity
NCI-H460 [9] = assay: Growth inhibition of human NCI-H460 cells assessed as cell growth at 0.01 uM incubated for 48 hrs by sulforhodamine B assay relative to control; details: read-out: Activity
HT-29 [10] = assay: Growth inhibition of human HT-29 cells assessed as cell growth at 1 uM incubated for 48 hrs by sulforhodamine B assay relative to control; details: read-out: Activity
SNB-75 = assay: Growth inhibition of human SNB-75 cells assessed as cell growth at 100 uM incubated for 48 hrs by sulforhodamine B assay relative to control; details: read-out: Activity
MDA-MB-468 = assay: Growth inhibition of human MDA-MB-468 cells assessed as cell growth at 0.01 uM incubated for 48 hrs by sulforhodamine B assay relative to control; details: read-out: Activity
SNB-19 = assay: Growth inhibition of human SNB-19 cells assessed as cell growth at 1 uM incubated for 48 hrs by sulforhodamine B assay relative to control; details: read-out: Activity
SK-MEL-28 = assay: Growth inhibition of human SK-MEL-28 cells assessed as cell growth at 100 uM incubated for 48 hrs by sulforhodamine B assay relative to control; details: read-out: Activity
SF-268 = assay: Growth inhibition of human SF-268 cells assessed as cell growth at 0.1 uM incubated for 48 hrs by sulforhodamine B assay relative to control; details: read-out: Activity
HT-29 [11] = assay: Growth inhibition of human HT-29 cells incubated for 48 hrs by sulforhodamine B assay; method in brief: as §2
HCT-116 = assay: Growth inhibition of human HCT-116 cells incubated for 48 hrs by sulforhodamine B assay; method in brief: as §2
HCC 2998 [12] = assay: Growth inhibition of human HCC 2998 cells assessed as cell growth at 0.01 uM incubated for 48 hrs by sulforhodamine B assay relative to control; details: read-out: Activity; method in brief: as §1
NCI-H226 [13] = assay: Growth inhibition of human NCI-H226 cells assessed as cell growth at 100 uM incubated for 48 hrs by sulforhodamine B assay relative to control; details: read-out: Activity
HCC 2998 [14] = assay: Growth inhibition of human HCC 2998 cells assessed as cell growth at 0.1 uM incubated for 48 hrs by sulforhodamine B assay relative to control; details: read-out: Activity; method in brief: as §1
SW-620 = assay: Growth inhibition of human SW-620 cells assessed as cell growth at 0.1 uM incubated for 48 hrs by sulforhodamine B assay relative to control; details: read-out: Activity
K562 = assay: Growth inhibition of human K562 cells assessed as cell growth at 100 uM incubated for 48 hrs by sulforhodamine B assay relative to control; details: read-out: Activity
[15] = read-out: LC50 (the source's name)

CN1CCc2nc3sc(C(N)=O)c(N)c3c(-c3cccs3)c2C1
GI50 (A498): 2.58 µM | TGI (A498): 7.27 µM | CC50 (A498; [15]): > 100 µM | GI50 (HOP-92): 3.16 µM | LC50 (concentration killing 50% of the starting cells) (HOP-92): > 100 µM | TGI (HOP-92): 9.16 µM | growth at 0.01 µM (COLO 205): 105% | growth at 0.1 µM (SF-295 [1]): 103% | GI50 (MOLT-4): 2.89 µM | TGI (MOLT-4): 48.4 µM | CC50 (MOLT-4; [15]): > 100 µM | growth at 100 µM (UO-31 [2]): 6% | growth at 0.1 µM (UO-31 [3]): 102% | GI50 (NCI-H522): 2.91 µM | LC50 (NCI-H522): > 100 µM | TGI (NCI-H522): 17.8 µM | growth at 100 µM (M14): -27% | growth at 0.1 µM (NCI-H23 [4]): 95% | growth at 100 µM (SF-295 [5]): 4% | GI50 (NCI/ADR-RES): 3.69 µM | TGI (NCI/ADR-RES): 98.8 µM | CC50 (NCI/ADR-RES; [15]): > 100 µM | growth at 1 µM (NCI-H460 [6]): 108% | growth at 1 µM (NCI-H226 [7]): 88% | growth at 0.1 µM (BT-549): 114% | GI50 (MDA-MB-435): 3.13 µM | TGI (MDA-MB-435): > 100 µM | CC50 (MDA-MB-435; [15]): > 100 µM | growth at 0.1 µM (OVCAR-3): 99% | growth at 0.01 µM (SR): 97% | growth at 0.01 µM (NCI-H23 [8]): 97% | growth at 1 µM (SK-MEL-2): 108% | growth at 0.01 µM (NCI-H460 [9]): 109% | growth at 1 µM (HT-29 [10]): 91% | growth at 100 µM (SNB-75): -40% | growth at 0.01 µM (MDA-MB-468): 86% | growth at 1 µM (SNB-19): 104% | growth at 100 µM (SK-MEL-28): -18% | growth at 0.1 µM (SF-268): 110% | GI50 (HT-29 [11]): 3.11 µM | LC50 (HT-29 [11]): > 100 µM | TGI (HT-29 [11]): 70.9 µM | GI50 (HCT-116): 2.31 µM | LC50 (concentration killing 50% of cells) (HCT-116): > 100 µM | TGI (HCT-116): > 100 µM | growth at 0.01 µM (HCC 2998 [12]): 94% | growth at 100 µM (NCI-H226 [13]): 14% | growth at 0.1 µM (HCC 2998 [14]): 99% | growth at 0.1 µM (SW-620): 110% | growth at 100 µM (K562): 2%
